Broadly, the logD is the decadic logarithm of the distribution of all forms, ionised or not, between an organic phase and buffer at a given pH. Low readings indicate lower lipophilicity, high ones higher lipophilicity.

The values that follow come from ChEMBL document CHEMBL1156163, “(18)F Labeled benzimidazole derivatives as potential radiotracer for positron emission tomography (PET) tumor imaging” (Bioorg Med Chem, 2010).

One data set deals with Heart. Nature of the data set: Biodistribution in mouse S180 cells xenografted Kunming mouse heart at 10 to 20 uCi, iv after 15 mins by gamma counting. Format: ADME, organism-based, CCRF S-180. The settings on record: in vivo, 0.25 h.
In data set [1] the test system is Stomach. Kind of data set: Biodistribution in mouse S180 cells xenografted Kunming mouse stomach at 10 to 20 uCi, iv after 120 mins by gamma counting. Format: ADME, organism-based, CCRF S-180. Particulars: in vivo, 2 h. In a few lines: (§1)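 Female Kunming mice with subcutaneous S180 tumors (5 × 10^6 cells into right front flank, no anesthesia), used 7–14 days after inoculation at 18–22 g. Tracer in saline (10–20 µCi, 100 µL) given by tail vein; mice killed at 5, 15, 30, 60 and 120 min. Tissues excised, blotted, weighed and gamma-counted with decay correction. Reported as %ID/g, mean ± SD, n = 4.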

Data set [2] has as its system Blood. Nature of the data set: Biodistribution in mouse S180 cells xenografted Kunming mouse blood at 10 to 20 uCi, iv after 5 mins by gamma counting. Format: ADME, organism-based, CCRF S-180. Particulars: in vivo.
The test system of data set [3] is Muscle tissue. Kind of data set: Biodistribution in mouse S180 cells xenografted Kunming mouse muscle at 10 to 20 uCi, iv after 30 mins by gamma counting. Format: ADME, organism-based, CCRF S-180. The settings on record: in vivo, 0.5 h.
Data set [4] has as its system Blood. Kind of data set: Biodistribution in mouse S180 cells xenografted Kunming mouse blood at 10 to 20 uCi, iv after 30 mins by gamma counting. The data set is classed as ADME, organism-based, CCRF S-180. The settings on record: in vivo, 0.5 h.
Data set [5] is described as follows: Ratio of drug uptake in tumor to brain of mouse S180 cells xenografted Kunming mouse at 10 to 20 uCi, iv after 30 mins by gamma counting. The data set is classed as ADME, organism-based, CCRF S-180. The settings on record: in vivo, 0.5 h.
Data set [6] deals with Stomach. Kind of data set: Biodistribution in mouse S180 cells xenografted Kunming mouse stomach at 10 to 20 uCi, iv after 5 mins by gamma counting. Format: ADME, organism-based, CCRF S-180. The settings on record: in vivo. In short, it runs like this: as §1
Data set [7] deals with Liver. Kind of data set: Biodistribution in mouse S180 cells xenografted Kunming mouse liver at 10 to 20 uCi, iv after 30 mins by gamma counting. The settings on record: in vivo, 0.5 h. Format: ADME, organism-based, CCRF S-180.
The test system of data set [8] is Kidney. Kind of data set: Biodistribution in mouse S180 cells xenografted Kunming mouse kidney at 10 to 20 uCi, iv after 60 mins by gamma counting. The data set is classed as ADME, organism-based, CCRF S-180. Particulars: in vivo, 1 h.
Data set [9] relates to Liver. Kind of data set: Biodistribution in mouse S180 cells xenografted Kunming mouse liver at 10 to 20 uCi, iv after 5 mins by gamma counting. Format: ADME, organism-based, CCRF S-180. The settings on record: in vivo.
Data set [10] relates to Kidney. Kind of data set: Biodistribution in mouse S180 cells xenografted Kunming mouse kidney at 10 to 20 uCi, iv after 15 mins by gamma counting. The data set is classed as ADME, organism-based, CCRF S-180. The settings on record: in vivo, 0.25 h.
Data set [11] has as its system Stomach. Nature of the data set: Biodistribution in mouse S180 cells xenografted Kunming mouse stomach at 10 to 20 uCi, iv after 15 mins by gamma counting. The data set is classed as ADME, organism-based, CCRF S-180. Particulars: in vivo, 0.25 h. In a few lines: as §1
A short description of data set [12]: Octanol-water partition coefficient, log P at pH 7.4 after 5 mins. The data set is classed as physicochemical. In a few lines:
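Shake-flask partition using 2.5 mL n-octanol and 2.5 mL 0.01 M PBS pH 7.4, with 0.01 mL radioactive sample added. Mixed vigorously for 5 min at room temperature, then centrifuged. Radioactivity counted in 0.01 mL of each phase.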

Data set [13] can be described thus: Ratio of drug uptake in tumor to muscle of mouse S180 cells xenografted Kunming mouse at 10 to 20 uCi, iv after 120 mins by gamma counting. Particulars: in vivo, 2 h. The data set is classed as ADME, organism-based, CCRF S-180.
Data set [14] has as its system Lung. Kind of data set: Biodistribution in mouse S180 cells xenografted Kunming mouse lung at 10 to 20 uCi, iv after 60 mins by gamma counting. Format: ADME, organism-based, CCRF S-180. Particulars: in vivo, 1 h.
Another data set has as its system Pancreas. Kind of data set: Biodistribution in mouse S180 cells xenografted Kunming mouse pancreas at 10 to 20 uCi, iv after 60 mins by gamma counting. Format: ADME, organism-based, CCRF S-180. The settings on record: in vivo, 1 h.
Data set [15] deals with Kidney. Nature of the data set: Biodistribution in mouse S180 cells xenografted Kunming mouse kidney at 10 to 20 uCi, iv after 5 mins by gamma counting. Format: ADME, organism-based, CCRF S-180. Particulars: in vivo.
In data set [16] the test system is Stomach. Kind of data set: Biodistribution in mouse S180 cells xenografted Kunming mouse stomach at 10 to 20 uCi, iv after 60 mins by gamma counting. Format: ADME, organism-based, CCRF S-180. The settings on record: in vivo, 1 h. In a few lines:
as §1

Data set [17] concerns Liver. Nature of the data set: Biodistribution in mouse S180 cells xenografted Kunming mouse liver at 10 to 20 uCi, iv after 15 mins by gamma counting. Format: ADME, organism-based, CCRF S-180. Particulars: in vivo, 0.25 h.
The test system of data set [18] is Stomach. Kind of data set: Biodistribution in mouse S180 cells xenografted Kunming mouse stomach at 10 to 20 uCi, iv after 30 mins by gamma counting. Format: ADME, organism-based, CCRF S-180. The settings on record: in vivo, 0.5 h. In a few lines:
as §1

In data set [19] the test system is Muscle tissue. Kind of data set: Biodistribution in mouse S180 cells xenografted Kunming mouse muscle at 10 to 20 uCi, iv after 60 mins by gamma counting. Format: ADME, organism-based, CCRF S-180. Particulars: in vivo, 1 h.
A short description of data set [20]: Ratio of drug uptake in tumor to blood of mouse S180 cells xenografted Kunming mouse at 10 to 20 uCi, iv after 30 mins by gamma counting. The data set is classed as ADME, organism-based, CCRF S-180. Particulars: tumour, 0.5 h.
In a further data set the test system is Plasma. Kind of data set: Metabolic stability in mouse plasma at 100 to 150 uCi after 3 hrs by HPLC analysis. The data set is classed as ADME, cell-free. In short, it runs like this:
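Radiotracer (100–150 µCi, 50 µL) incubated in 0.5 mL mouse plasma for 3 h. Plasma then mixed with 1 mL CH3CN and centrifuged 5 min at 13,200 rpm. Supernatant passed through a C18 Sep-Pak and analysed by HPLC.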

Data set [21] concerns Lung. Nature of the data set: Biodistribution in mouse S180 cells xenografted Kunming mouse lung at 10 to 20 uCi, iv after 15 mins by gamma counting. Format: ADME, organism-based, CCRF S-180. The settings on record: in vivo, 0.25 h.

Take `CCCc1nc2c(C)cc(C(=O)O)cc2n1CC[18F]`: the Drug uptake with Heart turned out to be 2.66 % ID/g; with Stomach [1] it was 1.14 % ID/g; in the data set with Blood [2], 3.17 % ID/g; in the data set on Muscle tissue [3], 1.17 % ID/g; in the data set on Blood [4], 1.36 % ID/g; with Stomach [6] it was 5.52 % ID/g. The Drug uptake with Liver [7] is 2.53 % ID/g; in the data set on Kidney [8] it was 4.2 % ID/g; in the data set on Liver [9], 4.13 % ID/g; with Kidney [10] it was 13.79 % ID/g; with Stomach [11], 4.33 % ID/g; in the data set with Lung [14] it was 2.35 % ID/g. In addition, the Drug uptake in the data set on Pancreas came to 0.67 % ID/g; in the data set with Kidney [15] it was 35.9 % ID/g; with Stomach [16], 3.23 % ID/g; with Liver [17], 4.02 % ID/g; in the data set with Stomach [18] it was 3.87 % ID/g; with Muscle tissue [19], 0.62 % ID/g. In the data set with Lung [21], the Drug uptake turned out to be 5.44 % ID/g. For the same compound, the Ratio in [5] was 4.81; in data set [13], 2.58; in [20], 1.09. The logD at 5 min in [12] is -0.5. Moreover, the Stability result in the data set with Plasma is given as “Stable”.
Take `N[C@@H](Cc1ccc(OCC[18F])cc1)C(=O)O` [FLORETYROSINE F18]: the Drug uptake is listed as 3.41 % ID/g in the data set with Heart; 6.81 % ID/g in the data set on Blood [2]; 2.69 % ID/g in the data set on Muscle tissue [3]; 3.23 % ID/g in the data set on Blood [4]; 4.23 % ID/g in the data set with Liver [7]; 3.75 % ID/g with Kidney [8]. Also, the Drug uptake in the data set with Liver [9] turned out to be 7.67 % ID/g; in the data set with Kidney [10], 6.79 % ID/g; in the data set with Lung [14], 4.7 % ID/g; with Pancreas, 0.03 % ID/g; with Kidney [15] it was 6.58 % ID/g; with Liver [17], 5.6 % ID/g. In addition, the Drug uptake in the data set on Muscle tissue [19] came to 2.37 % ID/g; with Lung [21], 9.82 % ID/g. Further, the Ratio in [5] was found to be 2.54; in data set [13] it was 1.02; in [20], 1.02.
Consider `OC[C@H]1O[C@@H](O)[C@H]([18F])[C@@H](O)[C@@H]1O` [FLUDEOXYGLUCOSE-F18], for which the Drug uptake is 2.5 % ID/g with Heart; 1.09 % ID/g in the data set on Blood [2]; 1.07 % ID/g with Muscle tissue [3]; 0.16 % ID/g with Blood [4]; 0.23 % ID/g in the data set with Liver [7]; 0.54 % ID/g with Kidney [8]. Further, the Drug uptake is listed as 1.35 % ID/g in the data set with Liver [9]; 1.04 % ID/g in the data set with Kidney [10]; 0.57 % ID/g in the data set on Lung [14]; 0.83 % ID/g with Pancreas; 2.16 % ID/g with Kidney [15]; 0.47 % ID/g in the data set on Liver [17]. Also, the Drug uptake in the data set with Muscle tissue [19] was 0.97 % ID/g; with Lung [21], 0.77 % ID/g. In addition, the Ratio in data set [5] is recorded as 0.61; in data set [13], 2.2.
